An excerpt weighted towards active compounds, which were near 2.9% of everything screened.
DENV2 CPE rescue: DENV2-induced cell death inhibition. DENV2-infected cells, cytopathic effect rescue, plate reader. CPE inhibition, % at 9.99 µM. 350,000 compounds, 1.7% hits; in the data active = CPE inhibition above about 20%, passing the limit was not always enough; inconclusive = no clear call, values can overlap the other calls; tested in BHK-21 cells;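 note: 0% = median of neutral control wells and 100% = median of positive control wells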
E-selectin induc: induces E-selectin expression in human endothelial cells. activation, % at 7.58 µM. 260,000 compounds, 0.37% hits. AID 686992. HUVEC E-selectin immunofluorescence imaging; normalized: neutral wells 0, TNF-alpha wells 100;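 active = mean E-selectin-positive cell signal at least 10% of the positive control, reached in at least 60% of replicates, without over 20% cell loss; inconclusive = no rule given, readout overlaps actives, possibly toxicity-flagged; inactive = the rest, including those meeting only one limit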
Target sequence (P16581 whole entry, looked up): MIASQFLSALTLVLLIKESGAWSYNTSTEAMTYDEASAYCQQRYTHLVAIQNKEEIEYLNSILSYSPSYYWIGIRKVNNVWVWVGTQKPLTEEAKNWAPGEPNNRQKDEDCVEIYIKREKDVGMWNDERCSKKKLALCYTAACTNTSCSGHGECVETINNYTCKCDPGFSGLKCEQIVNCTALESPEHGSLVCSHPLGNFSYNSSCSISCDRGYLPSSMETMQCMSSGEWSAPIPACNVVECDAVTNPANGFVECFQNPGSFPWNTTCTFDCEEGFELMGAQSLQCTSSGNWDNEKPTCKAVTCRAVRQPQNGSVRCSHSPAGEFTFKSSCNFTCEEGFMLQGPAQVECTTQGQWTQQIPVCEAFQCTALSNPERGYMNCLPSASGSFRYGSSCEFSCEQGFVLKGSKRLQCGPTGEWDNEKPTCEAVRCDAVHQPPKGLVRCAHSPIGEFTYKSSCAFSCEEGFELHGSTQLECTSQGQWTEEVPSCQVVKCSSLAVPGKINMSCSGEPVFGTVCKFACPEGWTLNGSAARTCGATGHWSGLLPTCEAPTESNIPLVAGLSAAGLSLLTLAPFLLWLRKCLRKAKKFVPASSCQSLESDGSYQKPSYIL
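Test system: HUVEC | Signal: Immunofluorescence imaging | Read-out: Percent E-selectin-positive cells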
SIRT5 block: inhibitors of human sirtuin-5 desuccinylase. Purified SirT5, succinyl-peptide AMC, trypsin-coupled fluorescence. Q9NXA8. AID 652115. 330,000 compounds, 1.1% hits. inhibition, % at 15 µM; in the data active = inhibition above about 15%; inconclusive = no clear call, values can overlap the other calls
The depositor's hits bear a star; ? = inconclusive; · = not tested or not shown; ! = not confirmed by another sample.

SMILES	DENV2 CPE rescue	E-selectin induc	SIRT5 block
COc1ccc(NC(=O)Nc2ccc3c(c2)CC(=O)N([C@H](C)CO)C[C@H](C)[C@@H](CN(C)S(=O)(=O)c2ccc(Cl)cc2)O3)cc1	0	-20	6
CN(C)CCn1c(NCc2ccc3c(c2)OCO3)nc2ccccc21	-2	1	31*
CO[C@@H]1CN(C)C(=O)c2cc(NC(=O)c3cnccn3)ccc2OC[C@H](C)N(CC2CC2)C[C@@H]1C	-9	0	0
COc1ccc(S(=O)(=O)N(C)C[C@H]2Oc3ccc(NC(=O)CCCN(C)C)cc3C(=O)N([C@@H](C)CO)C[C@@H]2C)cc1	-8	52*	-2
NCCNc1ccc2nnnn2n1	-7	1	-2
O=C(Cn1cncn1)NCCC(c1ccccc1)c1ccccc1	-5	·	-5
C[C@H]1CN=C(N(C)C)N1CCC1CCCC1	-18	0	·
CCC1(c2ccccc2)NC(=O)N(CC(=O)Nc2ccccc2C(=O)N2CCCCC2)C1=O (stereo not drawn)	35*	1	0
CC(=O)Nc1nnc(CCS(=O)(=O)c2ccc(Cl)cc2)s1	1	·	-1
COc1ccc(NC(=O)C2(C)Cc3c(-c4cccc(C(N)=O)c4)ccnc3O2)cc1OC (stereo not drawn)	-6	0	1
Cc1ccc(S(=O)(=O)N(C)C[C@@H]2OCCCC[C@H](C)Oc3ccc(NS(=O)(=O)c4c(C)noc4C)cc3C(=O)N([C@H](C)CO)C[C@@H]2C)cc1	89*	·	14
COc1ccccc1-c1ccc([C@H]2[C@H](CO)N3CCCCN(C(=O)NC4CCCC4)C[C@@H]23)cc1	-1	0	-4
C[C@@H]1CN([C@@H](C)CO)C(=O)c2cc(NC(=O)CCCN(C)C)ccc2O[C@@H](C)CCCCO[C@@H]1CN(C)S(=O)(=O)c1cccs1	·	0	-1
C[C@H]1CN([C@@H](C)CO)C(=O)c2c(c3ccccc3n2C)-c2ccccc2CO[C@@H]1CN(C)Cc1ccc2c(c1)OCO2	6	-3	19*
COc1ccc(NC(=O)N(C)C[C@H]2Oc3ncc(C#CCN(C)C)cc3C(=O)N([C@H](C)CO)C[C@@H]2C)cc1	·	3	·
COc1ccc2cc([C@H](C)C(=O)OCc3cn(CC(=O)c4ccc(O)cc4)nn3)ccc2c1	-5	0	-10
C[C@@H]1CN([C@H](C)CO)S(=O)(=O)c2ccc(C3=CCCC3)cc2O[C@@H]1CN(C)S(=O)(=O)c1ccc(F)cc1	13	0	0
NC(=O)CSc1nnc(-c2ccc3c(c2)OCO3)o1	-2	·	·
O=C(Nc1nccs1)c1ccc(Cl)nc1	?	0	2
C[C@H](CO)N1C[C@H](C)[C@@H](CN(C)Cc2cccnc2)Oc2cc(-c3ccccc3F)ccc2S1(=O)=O	46*	1	·
O=C(Nc1ccc(Cc2ccncc2)cc1)c1cccs1	31*	·	-2
C[C@@H]1CN([C@H](C)CO)S(=O)(=O)c2ccc(C#Cc3ccccc3)cc2O[C@@H]1CN(C)C(=O)c1ccccn1	42*	0	3
CC(=O)Nc1ccc(C=NNC(=O)c2ccc(NS(=O)(=O)c3cccs3)cc2)cc1	0	1	0
Cc1noc(C)c1S(=O)(=O)Nc1ccc2c(c1)C(=O)N([C@@H](C)CO)C[C@@H](C)[C@H](CN(C)S(=O)(=O)c1ccccc1)OCCCC[C@@H](C)O2	94*	0	0
C[C@@H]1CN([C@@H](C)CO)S(=O)(=O)c2ccc(/C=C/c3ccccc3)cc2O[C@H]1CN(C)C(=O)NC1CCCC1	13	7	16*
SMILES	DENV2 CPE rescue	E-selectin induc	SIRT5 block
CCOc1ccc(CCNC(=O)c2nccnc2C(=O)O)cc1OCC	5	0	-1
O=C(O)c1cccc(Cn2c(Cl)c(/C=N/NC(=O)c3ccco3)sc2=O)c1	0	·	10
COc1ccc(NC(=O)[C@@H]2CCCN2C(=O)[C@@H]2Cc3ccccc3CN2C(=O)OC(C)(C)C)cc1	1	0	-1
O=S(=O)(Nc1ccccc1N1CCOCC1)c1ccccc1C(F)(F)F	3	-2	7
Cc1ccc(NC2CCCN(C(=O)c3cnsn3)C2)cc1C (stereo not drawn)	3	·	-1
c1ccc(-c2cncnc2)cc1	-5	0	25*
C[C@@H]1CCCCO[C@@H](CN(C)C(=O)NC2CCCCC2)[C@@H](C)CN([C@@H](C)CO)C(=O)c2cc(NC(=O)Nc3ccccc3)ccc2O1	45*	0	3
Cc1ccc(/C=C/C(=O)O)cc1S(=O)(=O)N(C)CCO	·	-2	-4
N#C[C@@H]1N[C@H](CO)[C@H]1c1ccc(-c2cccc(F)c2)cc1	12	2	-1
C[C@H](CO)N1C[C@H](C)[C@@H](CN(C)Cc2ccncc2)Oc2c(NS(=O)(=O)c3cccs3)cccc2C1=O	34*!	-4	-1
Cc1c(C#N)c(O)n(C)c(=O)c1N=Nc1ccc(S(N)(=O)=O)cc1	6	·	9
O=C(NOCc1ccccc1)c1coc(-c2ccccc2)n1	-3	0	-6
COc1ccc(C(CC(=O)N2CCCC(C)C2)c2c(O)cc(OC)cc2OC)cc1 (stereo not drawn)	14	0	1
Cc1ccc2[nH]c3c(=O)n(CC(=O)NCc4ccco4)ncc3c2c1	9	·	6
Cc1noc(C)c1S(=O)(=O)Nc1ccc2c(c1)C(=O)N([C@H](C)CO)C[C@@H](C)[C@@H](CN(C)Cc1ccc(C(F)(F)F)cc1)OCCCC[C@@H](C)O2	-11	0	24*
CCCN1C[C@@H](C)[C@@H](OC)CN(C)C(=O)c2cc(NC(=O)c3cccc(F)c3)ccc2OC[C@@H]1C	27*	0	4
Cc1cccc(OCCCN2CCOCC2)c1C	?	0	3
COc1ccc2c3c(n(C)c2c1)[C@@H](CO)N(C(=O)c1ccccn1)CC31CCN(C(=O)c2ccccn2)CC1	1	1	5
Cc1noc(C)c1NC(=O)N(C)C[C@H]1Oc2ccc(NC(=O)Cc3ccccc3)cc2C(=O)N([C@@H](C)CO)C[C@H]1C	-4	-4	-2
C[C@H](CO)N1C[C@H](C)[C@H](CN(C)C(=O)Nc2ccc3c(c2)OCO3)Oc2ccc(NC(=O)Cn3cnnn3)cc2CC1=O	42*	-1	-1
CCOC(=O)c1c(C)[nH]c(C)c1S(=O)(=O)NCC1CCN(Cc2cccc(Cl)c2)CC1	3	0	16*
CC(=O)NC(Cc1ccc(F)c(F)c1)C(=O)NC1CCN(C(=O)c2ccc(Cl)cc2)CC1 (stereo not drawn)	11	·	-6
O=C(NC1CCCCC1)N[C@H]1C=C[C@H](CC(=O)N2CCOCC2)O[C@H]1CO	15	0	4
CC12CCC(=O)N1C(C(=O)OCC(=O)Nc1ccc(Cl)c(Cl)c1)CS2 (stereo not drawn)	1	·	-5
C[C@@H]1CCCCO[C@@H](CN(C)S(=O)(=O)c2ccccc2)[C@@H](C)CN([C@H](C)CO)C(=O)c2cc(NC(=O)Nc3ccc(C(F)(F)F)cc3)ccc2O1	13	0	1
SMILES	DENV2 CPE rescue	E-selectin induc	SIRT5 block
Cc1ccccc1S(=O)(=O)N1CCCCN2[C@H](CO)[C@H](c3ccc(-c4cncnc4)cc3)[C@@H]2C1	36*	0	-4
C[C@H](CO)N1C[C@H](C)[C@@H](CN(C)C(=O)CN(C)C)Oc2ncc(C#Cc3cccnc3)cc2C1=O	0	0	-1
Cc1noc(C)c1S(=O)(=O)Nc1ccc2c(c1)CC(=O)N([C@@H](C)CO)C[C@H](C)[C@H](CN(C)Cc1ccc(-c3ccccc3)cc1)O2	20	2	-1
O=C(CSC(=S)N1CCOCC1)Nc1ncc2c(n1)CC(c1ccco1)CC2=O (stereo not drawn)	30*	·	0
CCOC(=O)c1sc2nc(OCCN3CCOCC3)cc(C)c2c1N	-2	0	17*
CC(C)C[C@@H](COCc1ccc(Cl)cc1)N1CCN(C(=O)c2ccc(C(F)(F)F)cc2)CCC1=O	-5	5	-9
CC1(Oc2ccc(Cl)cc2)CCN(Cc2ccc(OC(F)(F)F)cc2)C1 (stereo not drawn)	4	0	-9
Oc1c(Br)cc(Br)cc1C=Nc1ccc2[nH]ncc2c1	1	·	-1
COc1ccc(S(=O)(=O)Nc2cccc3c2O[C@@H](CN(C)S(=O)(=O)c2c(C)noc2C)[C@H](C)CN([C@@H](C)CO)C3=O)cc1	?	0	5
CC(C)N(C(=O)COC(=O)[C@H](C)NC(=O)c1ccco1)c1ccccc1	-2	·	31*
Cc1ccc(S(=O)(=O)N(C)C[C@@H]2Oc3c(NC(=O)c4cc(C)nn4C)cccc3C(=O)N([C@H](C)CO)C[C@H]2C)cc1	1	0	-3
O=C(NCc1ccccc1)C(c1ccc(F)cc1)N(Cc1cccs1)C(=O)c1cnccn1 (stereo not drawn)	·	0	·

High-throughput results deposited in PubChem BioAssay by Broad Institute.
